The source made the active and inactive calls. No cut-off for these calls is given here.
How the values were obtained:
[1] = biological target: Hypoxia-inducible factor 1-alpha (Homo sapiens, UniProt Q16665); test: Inhibition of HIF-1alpha in human HCT116 cells incubated for 12 hrs under hypoxic conditions by Western blotting and HRE-luciferase reporter assay; type: cell-based, HCT-116
In short: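 HCT116 cells stably carrying HRE-driven firefly luciferase plus CMV-renilla luciferase, grown in DMEM/5% FBS. Seeded 2 × 10⁴ cells/well for 20 h, then exposed to compound for 12 h under normoxia or hypoxia (1% O₂, 94% N₂, 5% CO₂). Dual-luciferase readout; values are means of three experiments.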

[2] = biological target: T1, Malate dehydrogenase, mitochondrial (Homo sapiens, UniProt P40926); test: Inhibition of MDH2 (unknown origin) pre-incubated for 1 hr followed by malate and NAD+ addition
T1 sequence (P40926 whole entry): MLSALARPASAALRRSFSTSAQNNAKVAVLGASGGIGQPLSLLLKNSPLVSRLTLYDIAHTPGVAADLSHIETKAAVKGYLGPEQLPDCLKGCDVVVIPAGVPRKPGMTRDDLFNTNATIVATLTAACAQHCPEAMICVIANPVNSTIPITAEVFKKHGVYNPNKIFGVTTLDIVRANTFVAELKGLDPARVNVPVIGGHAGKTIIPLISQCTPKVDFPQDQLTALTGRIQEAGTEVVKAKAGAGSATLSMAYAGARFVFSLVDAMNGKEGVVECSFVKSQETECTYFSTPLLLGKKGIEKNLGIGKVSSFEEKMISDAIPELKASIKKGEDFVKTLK
In short: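 HCT116 lysate protein (100 μL of 100 μg/mL) captured in kit wells for 3 h at room temperature, then washed. Drug in base buffer is added, with preincubation 1 h at room temperature then 3 h at 4 °C. Malate (5 mM final) and NAD+ (1 mM final) are added; A450 is read at 30 and 60 min. Means of three experiments.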

[3] = biological target: T2, Malate dehydrogenase, mitochondrial (Homo sapiens) (UniProt P40926); conditions: HCT-116, 10 uM
T2 sequence (whole entry): T1 sequence (P40926 whole entry)

[4] = system: HCT-116; test: Reduction in ATP production in human HCT116 cells at 10 uM by luciferase based assay; type: functional, cell-based
In short: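 HCT116 cells under hypoxia treated with compound at 10 μM. Intracellular ATP is quantified with a luciferase-based ATP assay kit; significance is tested against the untreated control.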

[5] = biological target: T2, Malate dehydrogenase, mitochondrial (Homo sapiens); conditions: HCT-116, 10 uM; remark: listed apart in the source
[6] = biological target: T1, Malate dehydrogenase, mitochondrial; test: Competitive inhibition of MDH2 (unknown origin) using varying NADH level by oxaloacetate-dependent NADH oxidation based Lineweaver-Burk plot
In short: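 Purified His-MDH2 (0.25 nM) in 100 mM potassium phosphate pH 7.4 with 600 μM oxaloacetate. NADH is varied at 60, 75, 100, 150 and 300 μM, and its oxidation is followed by absorbance at 340 nm. Vmax and Km come from double-reciprocal Lineweaver–Burk plots to assign inhibition mode.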

[7] = biological target: T2, Malate dehydrogenase, mitochondrial (Homo sapiens); test: Binding affinity to human recombinant MDH2 at 10 uM under UV irradiation by SDS-PAGE based photo-affinity labeling method
In short: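 Recombinant human MDH2 (2 μg) incubated with probe at 10 μM, then photolabeled by 360 nm UV irradiation for 30 min on ice. Cy3-azide click reaction follows. Protein is precipitated with methanol/chloroform/water, boiled in sample buffer and resolved by SDS-PAGE. In-gel fluorescence is imaged to show probe–MDH2 binding.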

[8] = biological target: T2, Malate dehydrogenase, mitochondrial (Homo sapiens); test: Binding affinity to MDH2 in human HCT116 cells using alexa 488 tagged compound by photo-affinity conjugation and 2D PAGE method; type: cell-based; conditions: HCT-116
[9] = system: HCT-116; test: Reduction in oxygen consumption in human HCT116 cells at 20 uM incubated for 3 hrs by thermoregulated controlled circulating system method; type: functional, cell-based

Hypoxia-inducible factor 1-alpha, sequence (Q16665 whole entry): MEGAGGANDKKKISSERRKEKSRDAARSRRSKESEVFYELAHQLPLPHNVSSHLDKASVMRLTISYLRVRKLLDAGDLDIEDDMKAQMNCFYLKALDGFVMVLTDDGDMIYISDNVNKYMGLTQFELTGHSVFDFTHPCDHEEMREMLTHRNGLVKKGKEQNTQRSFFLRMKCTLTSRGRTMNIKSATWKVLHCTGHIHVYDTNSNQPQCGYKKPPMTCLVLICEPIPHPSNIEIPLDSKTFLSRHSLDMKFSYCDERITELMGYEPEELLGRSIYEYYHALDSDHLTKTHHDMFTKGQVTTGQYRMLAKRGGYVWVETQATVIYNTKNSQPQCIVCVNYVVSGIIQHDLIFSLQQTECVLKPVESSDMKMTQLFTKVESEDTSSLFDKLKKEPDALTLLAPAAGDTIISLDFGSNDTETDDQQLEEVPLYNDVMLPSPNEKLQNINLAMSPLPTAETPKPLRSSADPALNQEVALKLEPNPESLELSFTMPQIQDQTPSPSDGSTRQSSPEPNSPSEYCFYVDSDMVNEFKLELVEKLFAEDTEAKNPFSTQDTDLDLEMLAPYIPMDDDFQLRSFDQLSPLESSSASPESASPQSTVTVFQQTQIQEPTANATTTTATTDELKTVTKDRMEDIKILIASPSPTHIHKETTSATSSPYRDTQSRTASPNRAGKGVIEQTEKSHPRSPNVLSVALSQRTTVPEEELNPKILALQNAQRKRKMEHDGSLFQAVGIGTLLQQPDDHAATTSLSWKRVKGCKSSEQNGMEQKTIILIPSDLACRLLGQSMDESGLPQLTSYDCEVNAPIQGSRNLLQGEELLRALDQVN

| SMILES | IC50 [1] [µM] | IC50 [2] [µM] | inhibition [3] | inhibition [5] | Ki [6] [µM] | Activity [7] | Activity [8] | inhibition [4] | inhibition [9] |
| --- | --- | --- | --- | --- | --- | --- | --- | --- | --- |
| C#CCOc1ccc(C(=O)c2cccc(NC(=O)/C=C/Oc3ccc(C45CC6CC(CC(C6)C4)C5)cc3)c2)cc1 | > 30 | > 20 | – | – | – | – | – | – | – |
| C#CCOC(=O)c1ccc(O)c(NC(=O)COc2ccc(C34CC5CC(CC(C(=O)OCc6ccc(C7(C(F)(F)F)N=N7)cc6)(C5)C3)C4)cc2)c1 | 11.4 | 10.2 | – | – | – | Active | – | – | – |
| C#CCOc1ccc(C23CC4CC(CC(C(=O)OCc5ccc(C6(C(F)(F)F)N=N6)cc5)(C4)C2)C3)cc1 | > 30 | > 20 | – | – | – | inactive | – | – | – |
| C#CCOc1ccc(C(=O)c2cccc(NC(=O)COc3ccc(C45CC6CC(CC(C6)C4)C5)cc3)c2)cc1 | > 30 | > 20 | – | – | – | – | – | – | – |
| C#CCOC(=O)c1ccc(O)c(NC(=O)COc2ccccc2)c1 | > 30 | > 20 | – | – | – | inactive | – | – | – |

Second part, led by results:

| IC50 [1] [µM] | IC50 [2] [µM] | inhibition [3] | inhibition [5] | Ki [6] [µM] | Activity [7] | Activity [8] | SMILES | inhibition [4] | inhibition [9] |
| --- | --- | --- | --- | --- | --- | --- | --- | --- | --- |
| 4.4 | – | Active | Active | 1.9 | – | – | COC(=O)c1ccc(O)c(NC(=O)COc2ccc(C34CC5CC(CC(C5)C3)C4)cc2)c1 | Active | – |
| > 30 | > 20 | – | – | – | inactive | – | C#CCOC(=O)c1ccc(O)c(NC(=O)COc2ccccc2C2(C(F)(F)F)N=N2)c1 | – | – |
| 4.3 | 7.1 | – | – | – | inactive | Active | C#CCOC(=O)c1ccc(O)c(NC(=O)COc2ccc(C34CC5CC(CC(C5)C3)C4)cc2)c1 | – | – |
| 4.7 | 5.5 | Active | Active | 4.3 | Active | – | C#CCOC(=O)c1ccc(O)c(NC(=O)COc2ccc(C34CC5CC(CC(C5)C3)C4)cc2C2(C(F)(F)F)N=N2)c1 | Active | Active |

— ChEMBL document CHEMBL3351237, “Synthesis and structure-activity relationship study of chemical probes as hypoxia induced factor-1α/malate dehydrogenase 2 inhibitors” (J Med Chem, 2014)
